# iPSC survival up = enhancers of single-cell hiPSC survival, primary screen, ATPlite luminescence; 100% = ROCK inhibitor wells, 0% = DMSO; survival enhancement, % at 20 µM; 360,000 compounds, 0.044% hits; in the data active = survival enhancement above about 18%;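 note: cells exposed to compounds for 16 hours before the ATP read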
# CHOP inh = inhibitors of CHOP promoter induction, primary screen, cell-based, unfolded protein response, luciferase reporter; CHO-K1 CHOP-promoter luciferase, tunicamycin-induced, 15-18 h; 220,000 compounds, 3.8% hits; inhibition, % at 10 µM;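 active = compounds that reduced the stress-induced luciferase reporter signal by more than about 70% of percent inhibition, limit read from the data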;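 note: 0% = tunicamycin plus vehicle and 100% = wells without tunicamycin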
# H9c2 protect = cardioprotection against H2O2-induced cell death, primary screen, uHTS, H9c2 cells, ATPLite luminescence | H9c2 cardiomyocytes, H2O2 injury protection, 2 h | protection from H2O2 cell death, % at 20 µM | 360,000 compounds, 0.63% hits | AID 588492, 2011;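 active = compounds giving at least 50% protection of heart cells from peroxide-induced death in the single-dose screen, raw or plate-pattern-corrected value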;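 note: 0% = DMSO wells with peroxide and 100% = DMSO wells without peroxide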
# UPR CHOP act = activators of apoptotic CHOP UPR arm, primary screen, cell-based, CHO-CHOP luciferase reporter, luminescence, uHTS; UPR activation; percent of tunicamycin response over DMSO baseline; activation, % at 10 µM; 330,000 compounds, 0.34% hits;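 active = at 10 µM dose, activation of 40% or more, normalized to positive control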;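 note: 100% = tunicamycin at 10 µg/mL and 0% = DMSO alone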
#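 System: CHO CHOP reporter cells. Amount: 500 cells per well. Buffer or medium: F12 medium, 10% FBS. Compound dosing: one dose, 10 µM in 0.5% DMSO. Incubation: 6 h compound exposure at 37 °C after overnight seeding. Technique: Steady-Glo luciferase luminescence. Benchmarks: tunicamycin and DMSO controls.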
# UPR XBP1 act = activators of adaptive XBP1 UPR arm, primary screen, cell-based, CHO-XBP1 luciferase reporter, luminescence, uHTS | 330,000 compounds, 0.33% hits | activation, % at 20 µM | IRE1-XBP1 UPR activation; percent of tunicamycin response, DMSO as zero;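 active = versus positive control, 20 µM dose yields 30% or more activation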;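 note: 100% = tunicamycin at 10 µg/mL and 0% = DMSO only wells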
#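 Material: CHO cell line with stable XBP1 luciferase reporter; schedule: 16-18 h cell attachment at 37 °C, then 6 h compound exposure; signal: glow luminescence from Steady-Glo reagent; medium: serum-containing F12 medium, 10% FBS; benchmarks: tunicamycin 10 µg/mL and vehicle-only wells; read-out: percent activation relative to tunicamycin reference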
# UPR CHOP confirm = activators of apoptotic CHOP UPR arm, confirmation, cell-based, CHO-CHOP luciferase reporter, single concentration | activation, % at 10 µM | shares compounds with UPR CHOP act | CHO-CHOP cells, CHOP-luciferase reporter luminescence; percent of tunicamycin response, DMSO as zero | 1,000 compounds, 64% hits; in the data active = activation above about 33%;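 note: 0% = DMSO wells and 100% = tunicamycin 10 µg/mL wells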
# Active calls of the source: *; . = not tested or not shown. This excerpt belongs to a sample that is enriched for hits.
SMILES,iPSC survival up,CHOP inh,H9c2 protect,UPR CHOP act,UPR XBP1 act,UPR CHOP confirm
CCS(=O)(=O)c1cc([N+](=O)[O-])c(Sc2ccccc2NC(C)=O)s1,-0.9,-182.5,0.2,59.3*,1.5,14.7
CCOC(=O)COc1ccc2c(C#N)c3ccccn3c2c1,-1.5,6.2,42.3,.,.,.
Cc1ccc(C(=O)Nc2ccc(C(=O)N/N=C/c3c[nH]c4ccccc34)cc2)cc1,1.2,-17.9,49.6,3.3,-1.8,.
Cc1c(/C=N/NC(=O)c2ccccc2O)c2ccccn2c1C(=O)c1ccc(F)cc1,1.1,3.6,-23.4,7.5,0.4,.
Cc1ccn2cc(-c3ccc(O)c(O)c3)nc2c1,-0.8,.,-4.9,120.0*,-4.1,56.6*
CC(C)c1nnc(NC(=O)c2nc(S(=O)(=O)Cc3ccc(F)cc3)ncc2Cl)s1,0.1,.,-14.9,80.4*,-10.0,7.0
CSc1nnc(NC(=O)c2nc(S(=O)(=O)Cc3ccccc3F)ncc2Cl)s1,-0.4,.,-14.7,43.8*,-8.7,77.2*
Oc1ccc(-c2cn3ccccc3n2)cc1O,-0.1,.,27.6,154.7*,-1.5,33.5*
COC(=O)c1ccccc1NC(=O)c1ccc(COc2ccccc2)o1,4.8,23.3,5.1,0.7,-1.4,.
Oc1c(Cl)cc(Cl)cc1C1=NNC(c2ccc(Cl)cc2)C1 (stereo not given),-0.8,-30.4,2.1,.,.,.
COCOc1ccc(-c2ncc(OCCN3CCCC3=O)nc2NC(=O)c2cc3ccccc3s2)cc1,3.9,.,10.3,.,.,.
COCCNC(=O)C(=O)c1c(-c2ccccc2)[nH]c2ccccc12,0.2,18.9,6.9,-1.1,-3.8,.
COc1ccc(COC(=O)c2ccc(C)c(S(=O)(=O)N3CCOCC3)c2)cc1F,0.3,.,-8.2,1.2,4.1,.
O=[N+]([O-])c1ccc(CSc2ccc(S(=O)(=O)N3CCCCCC3)cn2)cc1,-0.4,.,8.0,0.3,-1.4,.
COc1cc(CNC(=O)c2cc3ccccc3oc2=O)cc(OC)c1OC,-0.6,.,-3.8,-0.7,-2.0,.
Cc1ccc(S(=O)(=O)NC2OC(=O)C(Cl)=C2Cl)cc1 (stereo not given),-2.1,-78.4,7.8,63.0*,-5.2,14.9
COc1ccc(N=C2S/C(=C\c3ccc(N4CCOCC4)o3)C(=O)N2CCc2c[nH]c3ccccc23)cc1,40.4*,36.6,-15.7,138.6*,-7.1,72.5*
CC1(C)C(=O)Nc2ccccc2N1C(=O)Cn1ncc(Cl)c(Cl)c1=O,0.3,-103.5,-20.2,50.1*,1.6,4.2
CCOC(=O)C1CCCN(Cc2ccc(-c3ccccc3)cc2)C1 (stereo not given),0.9,.,-4.1,1.5,-5.8,.
CCCC(=O)NC(c1ccccc1)c1ccc2cccnc2c1O (stereo not given),0.1,.,30.5,51.1*,2.9,25.8
CC(O)(CS(=O)(=O)Cc1ccc(Cl)cc1)C(=O)Nc1cccc(C(F)(F)F)c1 (stereo not given),-0.6,5.5,-1.9,-1.6,-1.3,.
O=C(N/N=C/c1ccccn1)c1cc(-c2ccc(Br)cc2)nc2ccccc12,-0.5,52.7,45.1,330.8*,-3.0,265.2*
COC(=O)CCCn1cc(CN2CC(N3CCN(Cc4cccc(C)c4)CC3)CS2(=O)=O)nn1 (stereo not given),1.0,.,.,.,.,.
COc1cc(NC(=O)C2(C)CCN2C(C)C)cc(OC)c1OC (stereo not given),-3.5,.,3.0,.,.,.
Oc1c(C(c2ccccc2Cl)N2CCCC2)ccc2cccnc12 (stereo not given),-1.1,101.8*,9.5,106.2*,25.0,132.2*
O=C(CSc1nnc(-c2ccccc2O)n1Cc1ccccc1)NNC(=O)c1ccccc1O,-0.9,15.9,42.8,0.0,-1.7,.
COC(=O)C1=C(C(=O)OC)SC2(S1)C(C(=O)OC)=C(C(=O)OC)SC1=C2c2cccc(C)c2NC1(C)C,-1.8,50.2,-8.0,40.5*,3.2,18.9
COc1cc(/C=N/NC(=O)c2ccc(Cl)cc2)ccc1OCC(=O)N1CC(C)OC(C)C1 (stereo not given),-0.1,19.2,21.8,1.2,-3.5,.
CC(C)(C)c1ccc(/C=C(\c2nc3ccccc3[nH]2)S(=O)(=O)c2ccccc2)cc1,-0.6,.,-12.3,55.9*,11.3,71.1*
Cc1cnnn1-c1ccc(C(=O)CCl)cc1,-5.6,91.6*,-17.4,131.8*,-7.2,-9.3
